Assay results as given in ChEMBL document CHEMBL1121539, “Antitumor structure-activity relations. Nitrosoureas vs. L-1210 leukemia” (J Med Chem, 1980).

Tests used:
L1210 [1] = assay: Tested for 3 log kill of leukemia cells; type: functional, Mus musculus
How it was run: (§1)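 L-1210 leukemia cells (10^4) were inoculated intracerebrally into BDF2 mice, and drug was given intraperitoneally. The end point was the dose giving 3 log kill, expressed as log 1/C. The value comes from one or more individual experiments.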

L1210 [2] = assay: Toxicity against L-1210 leukemia cells in mice after intraperitoneal administration, activity is expressed as LD10; set-up: LD10: unit not given here; conditions: mouse, in vivo, ip
[3] = Partition coefficient (logP); type: physicochemical; conditions: octanol/water
How it was run: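 Shake partitioning between octanol and distilled water gave log P. For carboxylate substituents, log P was taken in 0.1 N NaOH, with Na+ as counterion.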

Mus musculus [4] = species: Mus musculus; assay: Tested for 3 log kill of leukemia cells (i.e., a reduction of 1000-fold in tumor cells); type: functional; how it was run: as §1
Mus musculus [5] = assay: Tested for toxicity against L-1210 leukemia cells in mice after ip administration, activity is expressed as LD10; type: organism-based; conditions: in vivo

Row | Compound | log(1/C) (L1210 [1]) | log(1/LD10) (L1210 [2]) | logP ([3]; read-out: logP) | logP [3] | log(1/C) (Mus musculus [4]) | log(1/LD10) (Mus musculus [5]) | LD10 (L1210 [2])
1 | O=NN(CCCl)C(=O)NC1CCS(=O)(=O)CC1 | 1.93 | 1.22 | 0.19 | – | – | – | –
2 | CC(C)(Cc1ccccc1)NC(=O)N(CCCl)N=O | 0.737 | -0.422 | 3.42 | – | – | – | –
3 | CC12CC3(C)CC(C)(C1)CC(NC(=O)N(CCCl)N=O)(C2)C3 | 0.783 | -0.384 | 5.75 | – | – | – | –
4 | O=NN(CCF)C(=O)NC1CCS(=O)(=O)CC1 | 1.92 | 0.922 | -0.39 | – | – | – | –
5 | CCCCCC(C)NC(=O)N(CCCl)N=O (stereo unspecified) | 0.853 | 0.642 | 3.55 | – | – | – | –
6 | O=NN(CCCl)C(=O)NCCF | 0.673 | 0.49 | 0.95 | – | – | – | –
7 | O=NN(CCCl)C(=O)NC1CCC(CC2CCC(NC(=O)N(CCCl)N=O)CC2)CC1 (stereo unspecified) | 1.36 | 0.283 | 6.07 | – | – | – | –
8 | O=NN(CCCl)C(=O)NC1CCCCCCCCCCC1 | 0.599 | -0.573 | 5.8 | – | – | – | –
9 | O=NN(CCCl)C(=O)NC1C2CC3CC(C2)CC1C3 (stereo unspecified) | 0.854 | 0.512 | 3.62 | – | – | – | –
10 | CC(NC(=O)N(CCCl)N=O)C(=O)O (stereo unspecified) | 0.918 | 0.511 | 0.5 | – | – | – | –
11 | O=NN(CCCl)C(=O)NC1CCSc2ccccc21 (stereo unspecified) | 1.4 | 0.585 | 2.91 | – | – | – | –
12 | O=NN(CCF)C(=O)NC1CCSCC1 | 1.69 | 0.827 | 1.43 | – | – | – | –
13 | CC(=O)OCC1CCC(NC(=O)N(CCCl)N=O)CC1 (stereo unspecified) | 1.66 | 1.02 | 2.35 | – | – | – | –
14 | O=NN(CCF)C(=O)NCCF | 1.6 | 1.37 | 0.38 | – | – | – | –
15 | O=NN(CCCl)C(=O)NC1CS(=O)(=O)CS(=O)(=O)C1 | 1.9 | 0.842 | -0.9 | – | – | – | –
16 | CC(=O)OC1CCC(NC(=O)N(CCCl)N=O)CC1 (stereo unspecified) | 1.55 | 0.813 | 1.66 | – | – | – | –
17 | O=NN(CCCl)C(=O)NC(C(=O)O)C1CCCCC1 (stereo unspecified) | 1.23 | 0.602 | 2.89 | – | – | – | –
18 | O=COCC1CCC(NC(=O)N(CCCl)N=O)CC1 (stereo unspecified) | 1.62 | 1.12 | 1.85 | – | – | – | –
19 | O=NN(CCCl)C(=O)NC1CCC(CCl)CC1 (stereo unspecified) | 1.27 | 0.658 | 3.01 | – | – | – | –
20 | CCOC(=O)C1(NC(=O)N(CCCl)N=O)CCCCC1 | 0.582 | -0.214 | 3.45 | – | – | – | –
21 | O=NN(CCCl)C(=O)NC1CSCSC1 | 1.81 | 1.07 | 2.08 | – | – | – | –
22 | O=NN(CCCl)C(=O)NC12CC3CC(CC(C3)C1)C2 | 1.16 | 0.664 | 3.62 | – | – | – | –
23 | NC(=O)N(CCCl)N=O | 1.05 | 1.43 | 0.57 | – | – | – | –
24 | O=NN(CCF)C(=O)NC1CC2CCC1C2 (stereo unspecified) | 1.25 | 0.547 | 2.4 | – | – | – | –

Row | Compound | log(1/C) (L1210 [1]) | log(1/LD10) (L1210 [2]) | logP ([3]; read-out: logP) | logP [3] | log(1/C) (Mus musculus [4]) | log(1/LD10) (Mus musculus [5]) | LD10 (L1210 [2])
25 | CN(C(=O)N(CC/C=N/C(=O)N(CCCl)N=O)N=O)C1CCCCC1 | 0.353 | -0.207 | 3.19 | – | – | – | –
26 | CC(C)C1CCC(NC(=O)N(CCF)N=O)CC1 (stereo unspecified) | 1.05 | 0.388 | 3.67 | – | – | – | –
27 | CC(C)(C)C1CCC(NC(=O)N(CCCl)N=O)CC1 (stereo unspecified) | 0.684 | -0.212 | 4.66 | – | – | – | –
28 | O=NN(CCF)C(=O)NC1CCC(NC(=O)N(CCCl)N=O)CC1 (stereo unspecified) | 1.37 | 0.595 | 2.41 | – | – | – | –
29 | Cc1cccc(C)c1NC(=O)N(CCCl)N=O | 1.29 | 0.864 | 2.57 | – | – | – | –
30 | CCOC(=O)C1CCCC(NC(=O)N(CCCl)N=O)C1 (stereo unspecified) | 1.41 | 0.786 | 2.2 | – | – | – | –
31 | CC(C)(NC(=O)N(CCCl)N=O)C(=O)O | 0.591 | -0.049 | 0.91 | – | – | – | –
32 | CC1CCC(NC(=O)N(CCF)N=O)CC1 (stereo unspecified) | 1.16 | 0.72 | 2.72 | – | – | – | –
33 | CC1(C)CCC(NC(=O)N(CCF)N=O)CC1 | 1.09 | 0.674 | 3.13 | – | – | – | –
34 | O=NN(CCCl)C(=O)N[C@H]1CC[C@@H](C(=O)O)CC1 | 1.63 | 1.03 | 1.68 | – | – | – | –
35 | O=NN(CCCl)C(=O)N[C@H]1CC[C@H](C(=O)O)CC1 | 1.47 | 1.01 | 1.53 | – | – | – | –
36 | O=NN(CCCl)C(=O)N[C@H]1CC[C@@H](CC(=O)O)CC1 | 1.35 | 0.701 | 2.22 | – | – | – | –
37 | O=NN(CCCl)C(=O)N[C@H]1CC[C@H](CC(=O)O)CC1 | 1.65 | 0.863 | 2.16 | – | – | – | –
38 | O=NN(CCCl)C(=O)N[C@@H]1CCC[C@@H](O)C1 | 1.44 | 0.795 | 1 | – | – | – | –
39 | COC(=O)[C@H]1CC[C@@H](NC(=O)N(CCCl)N=O)CC1 | 1.51 | 0.733 | 1.89 | – | – | – | –
40 | CO[C@H]1CC[C@@H](NC(=O)N(CCCl)N=O)CC1 | 1.38 | 0.819 | 2.09 | – | – | – | –
41 | CC(=O)O[C@H]1CCCC[C@@H]1NC(=O)N(CCCl)N=O | 1.65 | 0.91 | 2.56 | – | – | – | –
42 | O=NN(CCF)C(=O)N[C@H]1CC[C@@H](C(=O)O)CC1 | – | – | – | 1.1 | 1.06 | – | –
43 | O=NN(CCCl)C(=O)N[C@H]1CC[C@H](O)CC1 | – | – | – | 1.1 | – | 0.774 | –
44 | C[C@H]1S(=O)(=O)C[C@@H](NC(=O)N(CCCl)N=O)CS1(=O)=O | 1.89 | 1.04 | -0.53 | – | – | – | –
45 | O=NN(CCCl)C(=O)N[C@@H]1CCCC[C@@H]1O | 1.32 | 0.698 | 1.75 | – | – | – | –
46 | O=NN(CCCl)C(=O)N[C@@H]1CCC[C@H](O)C1 | 1.28 | 0.698 | 1.11 | – | – | – | –
47 | CC(=O)O[C@H]1CCCC[C@H]1NC(=O)N(CCCl)N=O | 1.24 | 0.776 | 1.96 | – | – | – | –
48 | CC(=O)O[C@@H]1[C@@H](OC(C)=O)[C@H](OC(C)=O)CO[C@H]1NC(=O)N(CCCl)N=O | 1.91 | 1.25 | 0.82 | – | – | – | –

Row | Compound | log(1/C) (L1210 [1]) | log(1/LD10) (L1210 [2]) | logP ([3]; read-out: logP) | logP [3] | log(1/C) (Mus musculus [4]) | log(1/LD10) (Mus musculus [5]) | LD10 (L1210 [2])
49 | CC1SCC(NC(=O)N(CCCl)N=O)CS1 (stereo unspecified) | 1.61 | 1 | 2.49 | – | – | – | –
50 | CC1(NC(=O)N(CCCl)N=O)CCCC1 | 0.576 | -0.03 | 2.7 | – | – | – | –
51 | O=NN(CCF)C(=O)NC1C2CC3CC(C2)CC1C3 (stereo unspecified) | 0.797 | 0.592 | 3.04 | – | – | – | –
52 | O=NN(CCCl)C(=O)NC1CCCCC1NC(=O)N(CCCl)N=O (stereo unspecified) | 1.5 | 0.423 | 3.57 | – | – | – | –
53 | O=NN(CCCl)C(=O)NC1CCCC1 | 0.74 | 0.215 | 2.19 | – | – | – | –
54 | CN(C)C(=O)c1ccc(NC(=O)N(CCCl)N=O)cc1 | 1.87 | – | 1.07 | – | – | – | 1.27
55 | O=NN(CCCl)C(=O)NC1CCS(=O)(=O)C1 (stereo unspecified) | 1.82 | 1.13 | 0.57 | – | – | – | –
56 | O=NN(CCCl)C(=O)NC1CCCC(C(=O)O)C1 (stereo unspecified) | 1.47 | 0.912 | 1.86 | – | – | – | –
57 | O=NN(CCCl)C(=O)NC1C=CCCC1 (stereo unspecified) | 1.16 | 0.848 | 2.45 | – | – | – | –
58 | CC(C)(C)C1CCCC(NC(=O)N(CCCl)N=O)C1 (stereo unspecified) | 0.763 | 0.239 | 4.6 | – | – | – | –
59 | O=NN(CCCl)C(=O)NC(Cc1ccccc1)C(=O)O (stereo unspecified) | 1.1 | 0.563 | 2.59 | – | – | – | –
60 | O=NN(CCCl)C(=O)NC1CCSCC1 | 2.1 | 1.25 | 2.07 | – | – | – | –
61 | CC(=O)OCC1CCC(NC(=O)N(CCF)N=O)CC1 (stereo unspecified) | 0.984 | 0.705 | 1.77 | – | – | – | –
62 | CCC1CCC(NC(=O)N(CCF)N=O)CC1 (stereo unspecified) | 0.736 | 0.515 | 3.26 | – | – | – | –
63 | CCC1CCC(NC(=O)N(CCCl)N=O)CC1 (stereo unspecified) | 1.27 | 0.445 | 3.84 | – | – | – | –
64 | O=NN(CCCl)C(=O)NC1CCC(Br)CC1 (stereo unspecified) | 1.24 | 0.571 | 2.67 | – | – | – | –
65 | CC1CC(NC(=O)N(CCCl)N=O)CC(C)(C)C1 (stereo unspecified) | 0.294 | -0.434 | 4.06 | – | – | – | –
66 | O=NN(CCCl)C(=O)NC1CCCC(NC(=O)N(CCCl)N=O)C1 (stereo unspecified) | 1.41 | 0.146 | 2.74 | – | – | – | –
67 | O=NN(CCCl)C(=O)NC1CCC(Cl)CC1 (stereo unspecified) | 1.25 | 0.738 | 2.66 | – | – | – | –
68 | O=NN(CCCl)C(=O)NC(CCC(=O)O)C(=O)O (stereo unspecified) | 0.87 | 0.037 | 0.6 | – | – | – | –
69 | CC(=O)OC1OC(C)C(OC(C)=O)C(OC(C)=O)C1NC(=O)N(CCCl)N=O (stereo unspecified) | 1.93 | 1.21 | 1.32 | – | – | – | –
70 | O=NN(CCCl)C(=O)N[C@H]1C(O)O[C@H](CO)[C@@H](O)[C@@H]1O (stereo in doubt; 75) [CHLOROZOTOCIN] | 1.76 | 1.03 | – | -1.02 | – | – | –
71 | O=NN(CCCl)C(=O)N[C@H]1C(O)O[C@H](CO)[C@@H](O)[C@@H]1O (stereo in doubt; 103) [CHLOROZOTOCIN] | 1.46 | 0.928 | – | -0.66 | – | – | –
